Converted amounts (≈) assume the structure as drawn. Each block holds one molecule with its values, some of them ahead of it.
Legend:
[1] = system: Madin-Darby canine kidney (MDCK) cells with canine MDR1 knocked out; test: MDCK permeability assay; assay type: in vitro ADME; conditions: apical to basolateral direction
Outline: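 MDCK cells with endogenous canine MDR1 knocked out. Transport of the test compound was measured in the apical-to-basolateral direction. Permeability was reported in 10^-6 cm/s. Data were accepted only when compound recovery was 70%-130%.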

Kinetic solubility = assay type: physicochemical; conditions: PBS buffer, pH 7.4, aqueous buffer, kinetic from dmso stock

SMILES: O=C(Cn1ccnc1)Nc1ccc(C2CCCCC2)cc1 [1c]
permeability (passive diffusion rate), level in words [1]: high

SMILES: CN(Cc1cccnc1)C(=O)c1ccc(C2CCCCC2)cc1 [2c']
permeability (passive diffusion rate), level in words [1]: highly permeable

SMILES: CC(=O)N1CC(C(=O)Nc2ccc(C3CCCCC3)cc2)C1 [1i]
permeability (passive diffusion rate), level in words [1]: high

Next, values leading:

permeability (passive diffusion rate), level in words [1]: highly permeable
SMILES: CN(Cc1cccnc1)C(=O)c1ccc([C@H]2[C@@H](F)[C@@H](F)C[C@@H](F)[C@H]2F)cc1 [J-2c']

solubility kinetic at 24 h (Kinetic solubility): 136 µM (≈ 46.4 µg/mL)
SMILES: O=C(Nc1ccc([C@H]2[C@@H](F)[C@@H](F)C[C@@H](F)[C@H]2F)cc1)c1cn[nH]c1 [J-1b]

— paper PMC9465827 (ACS Medicinal Chemistry Letters, 2022)
